Measurements: ChEMBL document CHEMBL3612038, “N-Alkyl/aryl-4-(3-substituted-3-phenylpropyl)piperazine-1-carbothioamide as dual-action vaginal microbicides with reverse transcriptase inhibition” (Eur J Med Chem, 2015)
Values after ≈ are worked out from the molar mass of the structure shown.

Experiments:
Trichomonas vaginalis [1] = assay: Anti-trichomonas activity against MTZ-resistant Trichomonas vaginalis incubated for 3 to 48 hrs by trypan blue exclusion assay; format: functional
How it was run: (§1)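 Trichomonas vaginalis trophozoites (5 × 10^4/L as printed) in TYM medium; DMSO stocks (100.0 mg/mL) serially diluted in TYM to 0.1 mg/mL, DMSO/TYM vehicle controls. Anaerobic incubation at 37 °C; viability checked 3–48 h by microscopy (200×) with trypan blue exclusion. MIC = lowest concentration killing all cells within 48 h.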

HeLa = assay: Cytotoxicity against human HeLa cells assessed as reduction in cell viability at 200 ug/ml incubated for 24 hrs by MTT assay; format: cell-based
How it was run: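 HeLa cells seeded at 5 × 10^4 per well, exposed 24 h to compound dilutions in culture medium or vehicle control; MTT (5 mg/mL in pH 7.4 buffer) added, formazan dissolved in DMSO, absorbance read at 540 nm.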

Aspergillus fumigatus = assay: Antifungal activity against Aspergillus fumigatus incubated for 48 hrs by broth micro-dilution method; format: functional
How it was run: (§2)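 Broth microdilution per NCCLS guidelines in RPMI 1640 buffered with MOPS; starting inoculum 1–5 × 10^3 CFU/mL; plates incubated at 35 °C, MIC read after 48 h.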

[2] = tested on: Trichophyton mentagrophytes; assay: Antifungal activity against Trichophyton mentagrophytes incubated for 48 hrs by broth micro-dilution method; format: functional; how it was run: as §2
Trichomonas vaginalis [3] = assay: Anti-trichomonas activity against MTZ-susceptible Trichomonas vaginalis incubated for 3 to 48 hrs by trypan blue exclusion assay; format: functional; how it was run: as §1
[4] = target: Human immunodeficiency virus type 1 reverse transcriptase (Human immunodeficiency virus 1) (UniProt Q72547); assay: Inhibition of HIV1 reverse transcriptase at 100 ug/ml incubated for 1 hr by ELISA method
How it was run: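 Non-radioactive colorimetric ELISA: template/primer with dNTPs plus HIV-1 RT in lysis buffer ± compound (100 µg/mL), 1 h at 37 °C; RT-free buffer as negative control, nevirapine as positive control. Product captured on streptavidin plate 1 h at 37 °C, detected with anti-DIG-POD and ABTS, OD 405 nm.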

Candida parapsilosis = assay: Antifungal activity against Candida parapsilosis ATCC 22019 incubated for 48 hrs by broth micro-dilution method; format: functional; conditions: Lodderomyces parapsilosis, ATCC 22019, 48 h; how it was run: as §2
Sporothrix schenckii = assay: Antifungal activity against Sporothrix schenckii incubated for 48 hrs by broth micro-dilution method; format: functional; how it was run: as §2
Trichomonas vaginalis [5] = assay: Resistance index, ratio of MIC for MTZ-resistant Trichomonas vaginalis to MIC for MTZ-susceptible Trichomonas vaginalis; format: functional
[6] = Spermicidal activity in liquefied human semen assessed as reduction in motile spermatozoa incubated at 37 degC for 30 mins; format: functional, Sperm; conditions: for minimal effective concentration: Homo sapiens, Sperm, Semen, 0.5 h, read-out: MEC
How it was run: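 Compounds dissolved in minimal DMSO, diluted with 0.85% saline to 1.0% test solution; liquefied human semen mixed 1:5 with test solution, vortexed 10 s; motile sperm scored by phase-contrast microscopy over 60 s in five fields. MEC = lowest concentration immobilizing 100% of sperm, still immotile after dilution with nutrient medium.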

Cryptococcus neoformans = assay: Antifungal activity against Cryptococcus neoformans incubated for 48 hrs by broth micro-dilution method; format: functional; how it was run: as §2
[7] = Effect on Lactobacillus jensenii ATCC 25258 62G assessed as effect on microbial proliferation at 200 ug/ml incubated for 24 hrs
How it was run: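 L. jensenii ATCC 25258 (strain 62G) in 6% Rogosa SL broth with 0.132% acetic acid; serial compound dilutions or vehicle in triplicate, ~1000 CFU per well, 24 h at 37 °C, humidified 5% CO2; growth read as OD610, expressed relative to control = 100.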

Candida albicans = assay: Antifungal activity against Candida albicans incubated for 48 hrs by broth micro-dilution method; format: functional; how it was run: as §2

SMILES | MIC (Trichomonas vaginalis [1]) [µM] | Activity (HeLa) | MIC (Aspergillus fumigatus) [µM] | MIC [2] [µM] | MIC (Trichomonas vaginalis [3]) [µM] | inhibition [4] [%] | MIC (Candida parapsilosis) [µM] | MIC (Sporothrix schenckii) [µM] | Ratio (Trichomonas vaginalis [5]) | MEC [6] [%] | minimal effective concentration [6] [µM] | MIC (Cryptococcus neoformans) [µM] | Activity [7] | MIC (Candida albicans) [µM]
O=C(CCN1CCN(C(=S)NC2CCCCC2)CC1)c1ccccc1 | 175 (≈ 62.8 µg/mL) | Non-toxic | > 81.2 | 4.33 (≈ 1.56 µg/mL) | 43.3 (≈ 15.6 µg/mL) | 47.7 | > 81.2 | > 81.2 | 2 | 0.05 | 1390 | 8.6 (≈ 3.09 µg/mL) | Non-toxic | 34.7 (≈ 12.5 µg/mL)
O=C(CCN1CCN(C(=S)NCCc2ccccc2)CC1)c1ccccc1 | 164 (≈ 62.6 µg/mL) | Non-toxic | > 81.2 | > 81.2 | 40.8 (≈ 15.6 µg/mL) | 50.2 | > 81.2 | > 81.2 | 2 | 0.01 | 260 | > 81.2 | Non-toxic | > 81.2
CCCCNC(=S)N1CCN(CCC(Oc2ccc(C(F)(F)F)cc2)c2ccccc2)CC1 (configuration not stated) | 261 (≈ 125 µg/mL) | Non-toxic | > 81.2 | > 81.2 | 130 (≈ 62.6 µg/mL) | 59.6 | > 81.2 | > 81.2 | 2 | >1 | > 20900 | > 81.2 | Non-toxic | > 81.2
OC(CCN1CCN(C(=S)NCCc2ccccc2)CC1)c1ccccc1 (configuration not stated) | 163 (≈ 62.6 µg/mL) | Non-toxic | > 81.2 | > 81.2 | 40.6 (≈ 15.6 µg/mL) | 45.3 | > 81.2 | > 81.2 | 4 | 0.1 | 2610 | > 81.2 | Non-toxic | > 81.2
FC(F)(F)c1ccc(OC(CCN2CCN(C(=S)NCc3ccccc3)CC2)c2ccccc2)cc1 (configuration not stated) | 243 (≈ 125 µg/mL) | Non-toxic | > 81.2 | 6.07 (≈ 3.12 µg/mL) | 60.9 (≈ 31.3 µg/mL) | 51 | > 81.2 | > 81.2 | 2 | >1 | > 19500 | 12.1 (≈ 6.21 µg/mL) | Non-toxic | > 81.2
OC(CCN1CCN(C(=S)Nc2ccccc2)CC1)c1ccccc1 (configuration not stated) | 352 (≈ 125 µg/mL) | Non-toxic | > 81.2 | > 81.2 |  |  | > 81.2 | > 81.2 | 2 | 0.1 | 2820 | > 81.2 | Non-toxic | > 81.2
CCCCNC(=S)N1CCN(CCC(O)c2ccccc2)CC1 (configuration not stated) | 187 (≈ 62.6 µg/mL) | Non-toxic | > 81.2 | > 81.2 | 46.4 (≈ 15.6 µg/mL) | 29.1 | > 81.2 | > 81.2 | 4 | 0.05 | 1490 | > 81.2 | Non-toxic | > 81.2
FC(F)(F)c1ccc(OC(CCN2CCN(C(=S)Nc3ccccc3)CC2)c2ccccc2)cc1 (configuration not stated) |  | Non-toxic | > 81.2 | > 81.2 | 50.1 (≈ 25 µg/mL) | 21.1 | > 81.2 | > 81.2 | 2 | 0.05 | 1000 | > 81.2 | Non-toxic | > 81.2
OC(CCN1CCN(C(=S)NCc2ccccc2)CC1)c1ccccc1 (configuration not stated) | 339 (≈ 125 µg/mL) | Non-toxic | > 81.2 | > 81.2 | 169 (≈ 62.6 µg/mL) | 47.2 | > 81.2 | > 81.2 | 2 | 0.05 | 1350 | > 81.2 | Non-toxic | > 81.2
O=C(CCN1CCN(C(=S)NCc2ccccc2)CC1)c1ccccc1 | 341 (≈ 125 µg/mL) | Non-toxic | > 81.2 | 4.22 (≈ 1.55 µg/mL) | 85.1 (≈ 31.3 µg/mL) | 58.3 | > 81.2 | > 81.2 | 2 | 0.1 | 2720 | 8.47 (≈ 3.11 µg/mL) | Non-toxic | 67.9 (≈ 25 µg/mL)
FC(F)(F)c1ccc(OC(CCN2CCN(C(=S)NCCc3ccccc3)CC2)c2ccccc2)cc1 (configuration not stated) | 118 (≈ 62.5 µg/mL) | Non-toxic | > 81.2 | > 81.2 | 47.3 (≈ 25 µg/mL) | 38.4 | > 81.2 | > 81.2 | 2 | >1 | > 19000 | > 81.2 | Non-toxic | > 81.2
O=C(CCN1CCN(C(=S)Nc2ccccc2)CC1)c1ccccc1 | 354 (≈ 125 µg/mL) | Non-toxic | > 81.2 | 17.6 (≈ 6.22 µg/mL) | 88.5 (≈ 31.3 µg/mL) | 49.2 | > 81.2 | > 81.2 | 2 | 0.1 | 2830 | 17.6 (≈ 6.22 µg/mL) | Non-toxic | > 81.2
FC(F)(F)c1ccc(OC(CCN2CCN(C(=S)NC3CCCCC3)CC2)c2ccccc2)cc1 (configuration not stated) | 495 (≈ 250 µg/mL) | Non-toxic | > 81.2 | > 81.2 | 64.3 (≈ 32.5 µg/mL) | 24.3 | > 81.2 | > 81.2 | 2 | >1 | > 19800 | > 81.2 | Non-toxic | > 81.2
OC(Cn1cncn1)(Cn1cncn1)c1ccc(F)cc1F [FLUCONAZOLE] |  |  | > 81.2 | > 81.2 |  |  | 6.53 (≈ 2 µg/mL) | 6.53 (≈ 2 µg/mL) |  |  |  | 6.53 (≈ 2 µg/mL) |  | 3.26 (≈ 0.998 µg/mL)
Cc1ncc([N+](=O)[O-])n1CCO [METRONIDAZOLE] | 293 (≈ 50.1 µg/mL) |  |  |  | 19.7 (≈ 3.37 µg/mL) |  |  |  | 15 |  |  |  |  | 
OC(CCN1CCN(C(=S)NC2CCCCC2)CC1)c1ccccc1 (configuration not stated) | 174 (≈ 62.8 µg/mL) | Non-toxic | > 81.2 | > 81.2 | 173 (≈ 62.6 µg/mL) | 24.3 | > 81.2 | > 81.2 | 2 | 1 | 27700 | > 81.2 | Non-toxic | > 81.2
